This experiment relates to Candida glabrata growth in glycerol medium, OD600, 48 h. Briefly: C. glabrata respiratory growth inhibitors tested alone – glycerol medium, OD600, dry powder, set 4, dose response (AID 624014). The essentials:
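buffer or medium = CSM-glycerol medium | test system = Candida glabrata yeast cells, whole-organism growth assay | control set = amphotericin B at 10 µM as positive control | measured by = absorbance at 600 nm (OD600) as growth measure | schedule = compound exposure 48 h at 30 °C, static, humidified | doses = compounds delivered into wells by pin transfer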

Our source for the AC50 values is PubChem BioAssay AID624014 (Broad Institute, 2012).

Where “and” joins values, the source holds several entries; their conditions need not be identical. Equal values may be shown once.

Take `CCOC(=O)N1C(=O)C2(CCCCC2)N(c2ccc(C#N)cc2)C1=S`: the AC50 is 27.8 nM.

Regarding `CCOC(=O)N1C(=O)C2(CCCCC2)N(c2ccc(F)cc2)C1=S`, the AC50 was 6.16 nM.

Turning to `CCOC(=O)N1C(=O)C2(CCCCC2)N(c2ccc(C)cc2)C1=S`, the half-maximal activity concentration (AC50) is 31.8 nM and 22.4 nM.

On to `CCOC(=O)N1C(=O)C2(CCCCC2)N(c2ccccc2)C1=S`, for which the AC50 was 19.4 nM.

In the case of `CCOC(=O)N1C(=O)C2(CCCCC2)N(c2cccc(C)c2)C1=S`, the concentration at half-maximal activity (AC50) is 23.9 nM.

On to `C/C=C/[C@@H]1[C@H]2C[C@@H](C)CC[C@@H]2C(C)=C[C@H]1C(=O)c1c(O)c(-c2ccc(O)cc2)c[nH]c1=O`, for which the AC50 was 2450 nM.

In the case of `CC1/C=C/C=C\C=C\C=C\C=C\C=C\C=C\C(O[C@H]2OC(C)C(O)C(N)C2O)CC2OC(O)(CC(O)CC(O)C(O)CCC(O)CC(O)CC(=O)OC(C)C(C)C1O)CC(O)C2C(=O)O` (stereo partly drawn), the AC50 was 602 nM.

`CCOC(=O)N1C(=O)C2(CCCCC2)N(c2ccc(Cl)cc2)C1=S`: the half-maximal activity concentration (AC50) is 13.8 nM.

As a reminder, the AC50 is the midpoint of the concentration-response curve, whichever way the signal moves.
